Assay results gathered from unrelated publications.
Protocols differ between the studies behind these lines.
Cell line: MCF7
Effect on: cell growth or viability

COc1ccc(-c2ccc3ncnc(Nc4cccc(C(F)(F)F)c4)c3c2)cc1  IC50 (MTT; 24 h): 11.7 µM
Cc1cc(=O)[nH]c(=O)n1Cc1cn(-c2c3ccccc3nc3ccccc23)nn1  IC50 (MTT): 2.7 µM
O=C(/N=C1\S/C(=C\c2ccc(Cl)cc2)C(=O)N1C1CCCCC1)c1ccc2ccccc2c1  IC50 (48 h): 6.93 µM
Cc1ccc2nc(-c3ccc(Cl)c(Cl)c3)n(Cc3ccccc3)c2c1  IC50 (MTT): 80.5 µM
Clc1ccnc2c1ccc1c(Cl)ccnc12  IC50 (MTT; 48 h): > 50 µM
c1cc2c(cc1CNCC1CCNCC1)OCO2  IC50 (MTT; 72 h): > 100 µM
FC(F)(F)c1cccc(Nc2ncnc3ccc(Nc4ccccc4)cc23)c1  IC50 (MTT; 24 h): 11.4 µM
Oc1c(I)cc(Cl)c2cccnc12  IC50 (MTT; 48 h): 50.2 µM
CC(C)C(=O)Nc1ccc([N+](=O)[O-])c(C(F)(F)F)c1  IC50 (CCK-8; 48 h): 39 µM
COc1cc2ncnc(Nc3ccc(F)c(Cl)c3)c2cc1NC(=O)N/N=C/CN1CCCC1  IC50 (MTT; 72 h): 7.53 µM
O=C(NC(=S)NCCCNC(=S)NC(=O)c1ccc2ccccc2c1)c1ccc2ccccc2c1  IC50 (48 h): 1.12 µM
COc1cc(OC)c(/C=C/S(=O)(=O)Nc2ccc(OC)c(N)c2)c(OC)c1  IC50 (trypan blue; 96 h): 0.004 µM
O=S(=O)(NN=Cc1cn(CCN2CCOCC2)c2ccccc12)c1ccc2ccccc2c1  IC50 (MTT; 48 h): 29.9 µM
O=C(NC(=S)NCc1ccc(CNC(=S)NC(=O)c2ccc3ccccc3c2)cc1)c1ccc2ccccc2c1  IC50 (48 h): 1.19 µM
COc1ccc(-c2nc3ccccc3[nH]2)cc1OC  IC50 (MTT; 48 h): > 100 µM
Cc1nc(Nc2ncc(C(=O)Nc3c(C)cccc3Cl)s2)cc(N2CCN(CCO)CC2)n1  IC50 (MTT; 48 h): 7.99 µM
O=c1c(O)c(-c2ccc(O)cc2)oc2cc(O)cc(O)c12  IC50 (WST-1; 48 h): 27.2 µM
Oc1cccc(-c2ccc3ncnc(Nc4cccc(C(F)(F)F)c4)c3c2)c1  IC50 (MTT; 24 h): 18.1 µM
CN(C)C/C=C/C(=O)Nc1cc2c(Nc3ccc(F)c(Cl)c3)ncnc2cc1O[C@H]1CCOC1  IC50 (MTT; 72 h): 1.8 µM
COc1cc([C@@H]2c3cc4c(cc3[C@@H](O[C@@H]3O[C@@H]5CO[C@@H](C)O[C@H]5[C@H](O)[C@H]3O)[C@H]3COC(=O)[C@H]23)OCO4)cc(OC)c1O  IC50 (MTT; 48 h): 32.8 µM
Cc1ccc2nc(-c3ccc([N+](=O)[O-])cc3)n(Cc3ccccc3Cl)c2c1  IC50 (MTT): 20.2 µM
O=C(N/N=C/c1cccn1CCCN1CCOCC1)Nc1cc2c(Nc3ccc(F)c(Cl)c3)ncnc2cc1O[C@H]1CCOC1  IC50 (MTT; 72 h): 5.57 µM
COc1ccc(Nc2nc(-n3nc(C)cc3C)nc(-n3nc(C)cc3C)n2)cc1  IC50 (MTT; 72 h): 12 µM
CC1CCC(OCn2c[n+](Cc3ccccc3)c3ccccc32)CC1 (stereo not shown)  IC50 (MTT; 72 h): 27 µM
COc1cc2ncnc(Nc3ccc(F)c(Cl)c3)c2cc1NC(=O)N/N=C/CN1CCOCC1  IC50 (MTT; 72 h): 7.43 µM
COc1nc(OCc2cccc(-c3ccccc3)c2C)ccc1CNCCNC(C)=O  IC50 (MTT): 6.2 µM
Cc1ccc2nc(-c3ccc(Cl)cc3)n(Cc3ccccc3)c2c1  IC50 (MTT): 5.66 µM
COc1ccc(C(=O)O[C@@H]2CN3Cc4c(cc5c(c4OC)OCO5)[C@@]24C=C[C@H](OC)C[C@@H]34)cc1  IC50 (WST-1): > 10 µM
COc1cccc2c1C(=O)c1c(O)c3c(c(O)c1C2=O)C[C@@](O)(C(=O)CO)C[C@@H]3O[C@H]1C[C@H](N)[C@H](O)[C@H](C)O1  IC50 (SRB): 0.06 µM
O=C(N/N=C/CN1CCCCC1)Nc1cc2c(Nc3ccc(F)c(Cl)c3)ncnc2cc1O[C@H]1CCOC1  IC50 (MTT; 72 h): 1.53 µM
COc1cc(/C=N/c2nc(SC)nn2-c2ccc(C(=O)O)cc2)ccc1O  IC50 (MTT): 29.4 µM
COc1ccc(-c2nn(-c3ccc(S(C)(=O)=O)cc3)cc2/C=N/N=c2\[nH]c(-c3ccc(Br)cc3)cs2)cc1  IC50 (MTT; 48 h): 3.18 µM
O=C(NC(=S)NCCNC(=S)NC(=O)c1ccc2ccccc2c1)c1ccc2ccccc2c1  IC50 (48 h): 1.2 µM
COc1cc2ncnc(Nc3ccc(F)c(Cl)c3)c2cc1NC(=O)N/N=C/c1cccn1CCN(C)C  IC50 (MTT; 72 h): 3.21 µM
COc1ccc(-c2csc(Nc3ccc4c(O)ncnc4c3)n2)cc1  IC50 (MTT): 9.75 µM
CSc1ccc(-c2nc3ccc(C)cc3[nH]2)cc1  IC50 (MTT; 48 h): 45 µM
O=C(O)c1ccc(-n2nc(Oc3ccccc3)nc2/N=C/c2cc([N+](=O)[O-])ccc2O)cc1  IC50 (MTT): 21.6 µM
O=C1C[C@@H](c2ccc(O)cc2)Oc2cc(O)cc(O)c21  IC50 (MTT; 48 h): 4.75 µM
O=[N+]([O-])c1ccc(-c2csc(Nc3ccc4c(O)ncnc4c3)n2)cc1  IC50 (MTT): 3.09 µM
CCOc1ccc(-c2nc3ccccc3n2Cc2ccccc2)cc1  IC50 (MTT): 40.1 µM
Oc1ncnc2cc(Nc3nc(-c4ccc(Cl)cc4)cs3)ccc12  IC50 (MTT): 4.14 µM
Fc1ccc(-c2nc3ccccc3n2Cc2ccccc2)cc1  IC50 (MTT): 31.5 µM
CSc1nc(/N=C/c2ccc(O)cc2)n(-c2ccc(C(=O)O)cc2)n1  IC50 (MTT): 34.8 µM
COc1cccc2c1C(=O)c1c(O)c3c(c(O)c1C2=O)C[C@@](O)(C(=O)CO)C[C@@H]3O[C@H]1C[C@H](N)[C@H](O)[C@H](C)O1  IC50 (MTT): 3.39 µM
Cc1ccc2nc(-c3ccc(N(C)C)cc3)[nH]c2c1  IC50 (MTT; 48 h): 47.7 µM
O=C(N/N=C/CN1CCCC1)Nc1cc2c(Nc3ccc(F)c(Cl)c3)ncnc2cc1O[C@H]1CCOC1  IC50 (MTT; 72 h): 3.12 µM
O=S(=O)(NN=Cc1cn(CCN2CCOCC2)c2ccccc12)c1ccc(-c2ccccc2)cc1  IC50 (MTT; 48 h): 17.3 µM
CC(=O)CC(=O)[c-]1cccc1.[Fe+2].c1cc[cH-]c1  IC50 (MTT; 96 h): 54 µM
COc1cc2ncnc(Nc3ccc(F)c(Cl)c3)c2cc1NC(=O)N/N=C/c1cccn1CCN1CCCCC1  IC50 (MTT; 72 h): 2.18 µM
